Screening data deposited in PubChem by several laboratories.
Granule exo inh – blocks lytic granule exocytosis. TALL-104 LAMP-1 surface exposure, flow cytometry; cells stimulated with thapsigargin and PMA. inhibition, % at 10 µM. 360,000 tested, 0.66% active;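 active means inhibition above about 55%, limit read from the data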
MC4R antagonist – blocks human MC4R cAMP signaling. P32245. MC4R-expressing cells, MTII-stimulated cAMP, LANCE TR-FRET. inhibition, % at 6.5 µM. 360,000 tested, 0.48% active;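 active means inhibition above its plate's cutoff, the mean of tested wells on that plate plus 3 SD, cut at about 29% in these data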
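Test system: U2OS cells stably expressing human melanocortin 4 receptor (MC4R); also added: Melanotan II challenge; compound: 6.5 µM single dose; timing: 30-min compound preincubation, 1-h Melanotan II challenge, 1-h detection, room temperature; signal: Eu-cAMP/anti-cAMP TR-FRET, emission 671 nm; repeats: one well per compound, no replicates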
Tb MetRS inh – Trypanosoma brucei MetRS inhibition. purified T. brucei MetRS, ATP depletion, Kinase-Glo luminescence. inhibition, % at 11.9 µM. 360,000 tested, 0.4% active. AID 624268;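 active means inhibition above a per-plate cutoff of the control wells' mean inhibition plus 3 SD, cut at about 5.5% in these data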
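Material: T. brucei methionyl-tRNA synthetase, purified; reagent: substrates ATP, L-methionine and bulk Escherichia coli tRNA; dosing: 11.9 µM single point; timing: 15 min plus 2 h at 25 °C; detection: luminescence of leftover ATP; evaluation: % inhibition; control set: DMSO-only wells as low control; replicates: singlicate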
MC4R barr agon – activates human MC4R beta-arrestin recruitment. AID 540308. 360,000 tested, 0.98% active. P32245. activation, % at 8.9 µM. U2OS MC4R beta-arrestin complementation, luminescence; percent of melanotan II response, DMSO zero;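 active means activation above a per-plate cutoff, the mean activation of sample wells on that plate plus 3 SD, cut at about 8% in these data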
hiPSC survival – increases survival of single human iPS cells. survival enhancement, % at 20 µM. 360,000 tested, 0.044% active. hiPSC single-cell survival, ATPlite luminescence; 100% = ROCK inhibitor wells, 0% = DMSO; in the data active means survival enhancement above about 18%;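 further: cells exposed to compounds for 16 hours before the ATP read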
ABCB6 inh MLPCN – human ABCB6 transporter inhibition; Q9NP58; K562-ABCB6 porphyrin accumulation, flow cytometry, 1 h; stronger effect = lower value; fluorescence ratio to DMSO, % at 10 µM; 360,000 tested, 0.19% active;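 active means fluorescence ratio to DMSO below 75%, the collection mean minus 3 SD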;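 further: signal is porphyrin accumulated inside mitochondria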
U2OS cAMP counter – counter-screen for MC4R antagonists: nonselective cAMP signaling inhibitors; shares compounds with MC4R antagonist; inhibition, % at 6.5 µM; 1,600 tested, 26% active; parental U2OS, forskolin cAMP, LANCE TR-FRET;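 active means mean inhibition over triplicates above the low-control well mean plus 3 SD, set per campaign, cut at about 13% in these data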;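 further: signal is single emission at 671 nm which falls as cellular cAMP rises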
MC4R antag conf – human MC4R cAMP antagonism confirmation; shares compounds with MC4R antagonist; MC4R-expressing cells, MTII-stimulated cAMP, TR-FRET; inhibition, % at 6.5 µM; 1,600 tested, 27% active; AID 602195; in the data active means inhibition above about 29%
MC4R barr conf – human MC4R beta-arrestin agonism confirmation; 2,400 tested, 31% active; shares compounds with MC4R barr agon; activation, % at 8.9 µM; AID 602192; U2OS MC4R beta-arrestin recruitment, luminescence; scaled DMSO 0%, Melanotan II 100%;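 active means mean activation across replicates above the hit cutoff set in the earlier primary screen, cut at about 8% in these data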
MOR-DOR barr ag – counter-screen for MC4R agonists: agonists of mu-delta opioid heterodimer; U2OS PathHunter beta-arrestin, beta-gal luminescence; percent of deltorphin B response, DMSO zero; shares compounds with MC4R barr agon; activation, % at 9.2 µM; 2,400 tested, 5.8% active; AID 602194;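 active means mean activation across replicates exceeds the hit threshold derived in the earlier primary screen, cut at about 18% in these data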
Target sequence (P35372 whole entry, looked up): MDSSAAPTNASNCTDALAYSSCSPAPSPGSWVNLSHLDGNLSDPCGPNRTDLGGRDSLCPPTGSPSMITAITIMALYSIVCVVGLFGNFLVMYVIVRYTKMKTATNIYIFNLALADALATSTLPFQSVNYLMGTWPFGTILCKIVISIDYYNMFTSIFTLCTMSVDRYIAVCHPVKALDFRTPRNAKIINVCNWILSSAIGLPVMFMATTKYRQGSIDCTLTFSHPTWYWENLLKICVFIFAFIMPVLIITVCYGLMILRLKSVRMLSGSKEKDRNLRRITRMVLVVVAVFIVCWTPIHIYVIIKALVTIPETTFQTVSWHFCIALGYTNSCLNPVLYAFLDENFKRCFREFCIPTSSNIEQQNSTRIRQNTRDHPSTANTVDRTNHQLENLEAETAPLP
Target sequence (P41143 whole entry, looked up): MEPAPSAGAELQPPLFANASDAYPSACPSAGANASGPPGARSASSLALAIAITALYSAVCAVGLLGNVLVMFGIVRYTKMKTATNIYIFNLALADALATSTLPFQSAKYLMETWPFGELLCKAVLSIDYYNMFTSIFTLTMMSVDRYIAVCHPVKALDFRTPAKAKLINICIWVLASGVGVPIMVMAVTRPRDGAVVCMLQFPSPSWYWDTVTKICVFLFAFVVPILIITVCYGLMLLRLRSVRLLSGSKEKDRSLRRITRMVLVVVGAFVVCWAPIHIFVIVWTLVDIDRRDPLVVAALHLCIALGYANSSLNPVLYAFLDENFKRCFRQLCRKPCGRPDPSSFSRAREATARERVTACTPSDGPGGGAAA
ABCB6 blocker 1 – inhibitors of human ABC transporter ABCB6; shares compounds with ABCB6 inh MLPCN; K562-ABCB6 porphyrin accumulation, flow cytometry, 1 h; stronger effect = lower value; ratio response (% of DMSO), % at 10 µM; 700 tested, under 10 active; AID 602430;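 active means repeat-averaged ratio response below 75% of DMSO, the collection mean minus 3 SD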;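 further: median porphyrin fluorescence at 575 nm with 488 nm excitation from mitochondria; lower ratio means less porphyrin signal so ABCB6 inhibition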
TbMetRS confirm – Trypanosoma brucei MetRS inhibition confirmed. shares compounds with Tb MetRS inh. T. brucei MetRS enzyme, luminescence (ATP depletion). inhibition, % at 11.9 µM. 1,400 tested, 93% active. AID 624412; in the data active means inhibition above about 7%
Jurkat cytotox – counter-screen for T. brucei MetRS inhibitors: Jurkat cell cytotoxicity; shares compounds with Tb MetRS inh; Jurkat cells viability, ATP luminescence; inhibition, % at 8.3 µM; 1,400 tested, 12% active; in the data active means inhibition above about 15%
Tb MetRS inh FP – orthogonal test for Trypanosoma brucei MetRS inhibitors; shares compounds with Tb MetRS inh; purified T. brucei MetRS, fluorescence polarization; inhibition, % at 11.9 µM; 1,400 tested, 44% active; AID 651607; in the data active means inhibition above about 17%
Large screens that a line does not name were inactive (follow-up assays come after a bar, where shown). An excerpt weighted towards active compounds, which were near 2.6% of everything screened.

O=c1[nH]cnc2nc(-c3ccc(N(CCCl)CCCl)cc3)[nH]c12	MC4R barr agon 9.8 | MC4R barr conf 13 | MOR-DOR barr ag 19
Cc1cc2oc(=O)cc(-c3cc4ccccc4o3)c2cc1OC(=O)N(C)C	MC4R barr agon 17 | MC4R barr conf inactive | MOR-DOR barr ag inactive
COc1cccc(N2C(=O)CC(=O)NC2=O)c1	ABCB6 inh MLPCN 71 | ABCB6 blocker 1 inactive
C=C1C(=O)OC2CC3(C)OC3CCC(C)=CC(OC(C)=O)C12 (stereo not drawn)	none
CC/C(=N\Nc1ccccc1)c1c(O)n(-c2ccc(OC)cc2)c(=O)[nH]c1=O	MC4R antagonist 33 | U2OS cAMP counter inactive | MC4R antag conf inactive
CC12CCC3C(CC=C4CC(O)CCC43C)C1C/C(=C\c1cccc(F)c1)C2=O (stereo not drawn)	MC4R barr agon 14 | MC4R barr conf inactive | MOR-DOR barr ag inactive
O=C1CN=C(c2ccc(Cl)cc2)c2oc3ccccc3c2N1	MC4R barr agon 11 | MC4R barr conf inactive | MOR-DOR barr ag inactive
COc1ccccc1CN1CCN(Cc2ccc(Cl)cc2)CC1	none
CCOc1ccc(C(C)=O)cc1Cc1c(O)[nH]c(=S)[nH]c1=O	none
C[C@@H]1CN([C@H](C)CO)C(=O)CCCn2nncc2CO[C@H]1CN(C)C(=O)Oc1ccccc1	none
CCOC(=O)c1c(-n2c(C)cc(C=C3C(=O)NC(=O)NC3=O)c2C)sc2c1CCCC2	MC4R antagonist 30 | U2OS cAMP counter inactive | MC4R antag conf inactive
C=C1C(=O)OC2CC3(C)OC3C3OC3C3=CC(OC3=O)C12 (stereo not drawn)	MC4R antagonist 43, ABCB6 inh MLPCN 36 | U2OS cAMP counter 19 | MC4R antag conf 33
C[C@]12CC[C@@H](O)CC1=CCC1C2CC[C@]2(C)C(=O)[C@H](F)CC12 (stereo partly drawn)	none
O=c1[nH]c2ccccc2n1C1CCN(C(c2cc3ccccc3o2)c2nnnn2Cc2ccccc2)CC1 (stereo not drawn)	none (no result: MC4R antagonist, MC4R barr agon)
CN(C)CCOC(=O)c1cn(Cc2ccccc2)c2ccccc12	ABCB6 inh MLPCN 7.0 | ABCB6 blocker 1 inactive
CCC(=O)c1cn(Cc2ccccc2)c2ccccc12	none
CCC(C)NC(=O)c1c(N)n(Cc2ccc3c(c2)OCO3)c2nc3ccccc3nc12 (stereo not drawn)	Tb MetRS inh 6.3 | TbMetRS confirm inactive | Jurkat cytotox inactive | Tb MetRS inh FP inactive
C=CCOC(=O)COc1cc(C)cc2oc(=O)c3c(c12)CCC3	MC4R barr agon 11 | MC4R barr conf 9.0 | MOR-DOR barr ag inactive
CCCCOC(=O)COc1cc(C)cc2oc(=O)c3c(c12)CCC3	none
COc1ccc(-c2nc3ccc(Br)cn3c2CC(=O)N2CCCC2)cc1OC	none (no result: MC4R antagonist, MC4R barr agon)
COc1ccc2oc3c(c2c1)NC(=O)CN=C3c1ccccc1	MC4R antagonist 31 | U2OS cAMP counter inactive | MC4R antag conf inactive
CCCCn1c(O)c(C=NCCCn2ccnc2)c(=O)[nH]c1=O	none
CC(C)(C)C(=O)OCC12CCC(O1)C1(C)C(=O)OCC21 (stereo not drawn)	none
COC(=O)C1=C(c2ccccc2)C[C@@H]2CC[C@H]1N2C(=O)NCC1CC1	none
CC1C(OC(=O)CCC(=O)NC(C)(C)CO)O[C@H]2OC3(C)CC[C@H]4[C@H](C)CCC1C24OO3 (stereo partly drawn)	none
COc1cccc(C(c2nnnn2Cc2ccccc2)N2CCC(n3c(=O)[nH]c4ccccc43)CC2)c1OC (stereo not drawn)	ABCB6 inh MLPCN 74 (no result: MC4R antagonist, MC4R barr agon) | ABCB6 blocker 1 inactive
NNC(=O)CN1C(=O)CN=C(c2ccccc2)c2cc(Br)ccc21	Tb MetRS inh 22 | TbMetRS confirm inactive | Jurkat cytotox inactive | Tb MetRS inh FP inactive
CC(C)CCCn1c(O)c(/C=C2/C=CC=N2)c(=O)[nH]c1=O	ABCB6 inh MLPCN 70 | ABCB6 blocker 1 inactive
CN1C(=O)C(c2ccccc2)C(=O)N(C)C1=O	MC4R antagonist 30 | U2OS cAMP counter inactive | MC4R antag conf inactive
CCCCn1c(NS(=O)(=O)c2ccccc2)c(C(=O)OCC)c2nc3ccccc3nc21	Tb MetRS inh 13 | TbMetRS confirm inactive | Jurkat cytotox inactive | Tb MetRS inh FP inactive
CC(C)CC(N(C)C)C1(c2ccc(Cl)cc2)CCC1 (stereo not drawn)	none
COc1ccc2c(C)c(CCC(=O)N3C[C@H]4C[C@@H](C3)c3cccc(=O)n3C4)c(=O)oc2c1	none
CCCCn1c(O)c(C=NC2CC3CCC2(C)C3(C)C)c(=O)[nH]c1=O (stereo not drawn)	none
Cc1nonc1OCCNc1ccc([N+](=O)[O-])c2cccnc12	ABCB6 inh MLPCN 72 | ABCB6 blocker 1 inactive
COc1ccc(C(C)=O)cc1Cc1c(O)[nH]c(=S)[nH]c1=O	ABCB6 inh MLPCN 65 | ABCB6 blocker 1 inactive
CC1CCN(C(=O)c2ccc(N3CC4CC(C3)c3cccc(=O)n3C4)c([N+](=O)[O-])c2)CC1 (stereo not drawn)	none
Cn1ncnc2c(=O)n(C)c(=O)nc1-2	Tb MetRS inh 40 | TbMetRS confirm 21 | Jurkat cytotox 87 | Tb MetRS inh FP inactive
